MPTP block: blocks calcium-induced mitochondrial swelling; isolated mouse mitochondria, Ca2+ swelling absorbance, 30 min; inhibition, % at 10 µM; 360,000 compounds, 1.4% hits;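 active = inhibition of 50% or more, scaled per plate between neutral and stimulator controls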
ATG4B inh: blocks human ATG4B protease cleavage of LC3 substrate; Q9Y4P1; ATG4B cleavage of LC3-PLA2, NBD-HPC fluorescence, 1 h; inhibition, % at 8.33 µM; 340,000 compounds, 0.51% hits; in the data active = inhibition above about 40%
MC4R barr agon: activates human MC4R beta-arrestin recruitment | P32245 | U2OS MC4R beta-arrestin complementation, luminescence; percent of melanotan II response, DMSO zero | activation, % at 8.9 µM | 360,000 compounds, 0.98% hits | AID 540308;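 active = activation above a per-plate cutoff, the mean activation of sample wells on that plate plus 3 SD, cut at about 8% in these data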
Target sequence (P32245 whole entry, looked up): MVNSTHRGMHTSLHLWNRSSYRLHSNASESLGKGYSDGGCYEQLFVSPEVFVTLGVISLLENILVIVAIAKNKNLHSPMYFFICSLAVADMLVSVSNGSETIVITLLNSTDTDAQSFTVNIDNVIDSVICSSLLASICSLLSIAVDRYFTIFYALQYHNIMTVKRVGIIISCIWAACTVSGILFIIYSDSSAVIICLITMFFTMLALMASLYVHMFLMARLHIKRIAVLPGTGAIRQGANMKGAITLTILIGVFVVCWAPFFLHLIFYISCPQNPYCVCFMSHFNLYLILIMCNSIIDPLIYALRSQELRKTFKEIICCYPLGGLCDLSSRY
SMARCA2 act: activators of SMARCA2 function; MG213 cells, MMTV-luciferase reporter, dexamethasone, overnight; 370,000 compounds, 1% hits; activation, % at 9.1 µM; in the data active = activation above about 7.8%
MC4R antag cAMP: human MC4R antagonism in cAMP assay | P32245 | MC4R-expressing cells, MTII-stimulated cAMP, LANCE TR-FRET | inhibition, % at 6.5 µM | 360,000 compounds, 0.48% hits | AID 540295;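 active = inhibition above its plate's cutoff, the mean of tested wells on that plate plus 3 SD, cut at about 29% in these data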
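Material: U2OS-MC4R stable cell line | Reagent: Melanotan II challenge after compound preincubation | Doses: One concentration, 6.5 µM nominal | Incubation: 30-min compound preincubation, 1-h Melanotan II challenge, 1-h detection, room temperature | Signal: TR-FRET cAMP assay | Replicates: One well per compound, no replicates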
ATG4B conf: confirmation of human ATG4B inhibitors; shares compounds with ATG4B inh; ATG4B protease fluorescent substrate cleavage assay; inhibition, % at 8.33 µM; 320 compounds, 92% hits; in the data active = inhibition above about 39%
PLA2 ctr: counter-screen for ATG4B inhibitors: human phospholipase A2. 1,600 compounds, 66% hits. purified PLA2, NBD-C6-HPC fluorescence, 45 min. inhibition, % at 8.33 µM. shares compounds with ATG4B inh; in the data active = inhibition above about 50%
Target sequence (P04054 whole entry, looked up): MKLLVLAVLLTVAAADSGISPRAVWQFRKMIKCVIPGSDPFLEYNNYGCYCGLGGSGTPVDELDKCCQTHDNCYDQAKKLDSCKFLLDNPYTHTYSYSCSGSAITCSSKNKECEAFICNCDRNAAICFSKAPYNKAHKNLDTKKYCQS
Large screens that a line does not name were inactive (follow-up assays come after a bar, where shown). In the library only some 4.1% were active in any assay of this set; here they are far more common.

Cc1ccc(C)c(NC(=O)Cn2nc(-c3ccccc3)nc2-c2ccccc2)c1	none
CCOc1cc(C(N)=O)cc(Br)c1OCc1ccccc1	ATG4B inh 46 | PLA2 ctr 60
C=CCn1c(SCC(=O)c2ccc(O)c(O)c2)nnc1-c1ccc(OC)cc1	none
O=C1C(NS(=O)(=O)c2cccs2)=C(N2CCN(c3cccc(Cl)c3)CC2)C(=O)c2ccccc21	ATG4B inh 46 | PLA2 ctr 65
CCOC(=O)c1ccc(N/C=C/C(=O)c2ccccc2)cc1	none
COc1cccc(-c2sc3ccc(OC)cc3c2C#CC2(O)CCCCC2)c1	none
COC(=O)c1ccc(CSc2nc3c(c(=O)n2-c2ccc(F)cc2)SCC3)o1	ATG4B inh 47.7 | PLA2 ctr inactive
O=C(Nc1nc(COc2ccccc2)cs1)c1ccccc1F	ATG4B inh 54 | PLA2 ctr inactive
COc1ccc(-c2cc(CCCC(=O)NCCc3ccc(OC)cc3OC)no2)cc1	none
Clc1ccc(-c2nnc3n2N=C(c2ccc(-c4ccccc4)cc2)CS3)c(Cl)c1	none (no result: MPTP block, ATG4B inh, MC4R barr agon, MC4R antag cAMP)
CCc1ccc(Nc2ccc(C(N)=O)cc2[N+](=O)[O-])cc1	ATG4B inh 72 | PLA2 ctr 81
CCCCCCNC(=O)CC(c1ccccc1)c1cc(Br)ccc1O (stereo not given)	ATG4B inh 41 | PLA2 ctr 56
Cc1ccc(S(=O)(=O)N(C)CC(=O)Nc2nc3ccccc3s2)cc1	none
CCCCC[C@@H]1C=C(C(=O)O)[C@H](c2ccc3c(c2)OCO3)N1S(=O)(=O)c1ccc(C)cc1	ATG4B inh 50 | PLA2 ctr 57
O=C(c1ccc(Cl)cc1Cl)N1CCc2ccccc21	none
COc1ccc2c(c1)[C@@H]1[C@H](CO2)[C@H](c2ccccc2)[C@]2(C)C(=O)Nc3ccc(C)cc3C(=O)N12	ATG4B inh 46 (no result: SMARCA2 act) | PLA2 ctr 71
COc1ccc(S[C@]2(C(=O)N3CCCC3)CC(=O)N(C(=O)c3ccccc3)[C@@H]2c2ccc(OC)cc2)cc1	none (no result: MPTP block, ATG4B inh, MC4R barr agon, MC4R antag cAMP)
CC(C)C[C@H](NC(=O)OC(C)(C)C)C(=O)N/N=C/C1=Cc2ccccc2OC1C (stereo not given in full)	ATG4B inh 42 | ATG4B conf 69 | PLA2 ctr inactive
COC(=O)C1CN(C2CCCC2)CCS(=O)(=O)N1Cc1ccc(Cl)cc1 (stereo not given)	none (no result: MPTP block, ATG4B inh, MC4R barr agon, MC4R antag cAMP)
Oc1ccc(/C=N/N(Cc2ccccc2)c2ccccc2)c(O)c1O	ATG4B inh 56 | PLA2 ctr 75
CCn1cc(C(=O)OCc2cccc(Br)c2)c(=O)c2ccc(C)nc21	ATG4B inh 46 | PLA2 ctr 53
COc1ccc(C(C(=O)Nc2ccc(F)cc2)N2CCN(c3ccncc3)CC2)cc1 (stereo not given)	none (no result: ATG4B inh, MC4R barr agon, MC4R antag cAMP)
CC1(c2ccc(NC(=O)c3ccccc3F)cc2)CC1(Cl)Cl (stereo not given)	ATG4B inh 57 | PLA2 ctr 67
COc1ccc(-c2c(C#N)sc(C(N)=O)c2-c2ccc(OC)cc2)cc1	ATG4B inh 81.9 | PLA2 ctr 84.9
O=C(Nc1cc(-c2ccccc2)sc1C(=O)O)c1cccc(F)c1	ATG4B inh 93 | PLA2 ctr 91
Cc1cc(OCC(F)(F)C(F)(F)C(F)(F)C(F)(F)C(F)(F)C(F)F)nc(N)n1	none
CSc1cccc(NC(=S)NN/C(=N/S(=O)(=O)c2ccccc2)N2CCCC2)c1	none (no result: MPTP block, ATG4B inh, MC4R barr agon, MC4R antag cAMP)
c1ccc(OCCCn2nnc(-c3ccncc3)n2)cc1	none
COc1ccc(CNc2ccc(-c3ccccc3OC)nn2)cc1	ATG4B inh 48.4 | PLA2 ctr inactive
CCOC(=O)N1C(=O)C[C@](Sc2ccc(OC)cc2)(C(=O)N2CCCC2)[C@H]1c1ccc(OC)cc1	none (no result: MPTP block, ATG4B inh, MC4R barr agon, MC4R antag cAMP)
COc1ccc(C)cc1S(=O)(=O)N(CC(=O)Nc1cccc([N+](=O)[O-])c1)c1ccccc1	ATG4B inh 84 | PLA2 ctr 90
O=C(NCCOc1ccccc1Cl)C(=O)NCCOc1ccccc1Cl	none
Cc1ccc(C)c(N2CCN(C(=O)CCCn3c(=S)[nH]c4cc5c(cc4c3=O)OCO5)CC2)c1	ATG4B inh 51.8 | PLA2 ctr 62.5
CC(NS(=O)(=O)c1ccc(CCC(=O)NCc2cccnc2)cc1)c1ccccc1 (stereo not given)	ATG4B inh 89.9 | PLA2 ctr inactive
CCN(C(=O)[C@@H](C1CC1)[C@@H](O)c1ccc(Cl)cc1)c1ccccc1	none (no result: MPTP block, ATG4B inh, MC4R barr agon, MC4R antag cAMP)
CCn1cc(C(=O)OCC(=O)c2cc(C)n(-c3cccc(C(F)(F)F)c3)c2C)c(=O)c2ccc(C)nc21	ATG4B inh 75 | PLA2 ctr 67
NC(=O)c1ccc(OCC(F)(F)C(F)(F)C(F)(F)C(F)(F)C(F)(F)C(F)F)cc1	ATG4B inh 91 | PLA2 ctr 92
N#Cc1c(NC(=O)C2CC(c3c(F)cccc3Cl)=NO2)sc2c1CCC2 (stereo not given)	ATG4B inh 59.3 | PLA2 ctr 52.9
O=C(CCCn1c(=S)[nH]c2cc3c(cc2c1=O)OCO3)N1CCN(c2ccc(F)cc2)CC1	ATG4B inh 55.8 | ATG4B conf 59.5 | PLA2 ctr inactive
Cn1nc(C(=O)OCc2ccc(F)cc2)c2ccccc2c1=O	none
CN(C(=O)[C@@H](C1CC1)[C@@H](O)c1ccc2ccccc2c1)c1ccccc1	none (no result: MPTP block, ATG4B inh, MC4R barr agon, MC4R antag cAMP)
COc1cc(=O)oc(C=O)c1C	none (no result: MPTP block, ATG4B inh, MC4R barr agon, MC4R antag cAMP)
OCCN1CN(c2ccccc2)C(=S)N(c2ccccc2)C1	none (no result: MPTP block, ATG4B inh, MC4R barr agon, MC4R antag cAMP)
CCn1c2ccccc2c2cc(NC(=O)CSc3nnc(-c4ccc(OC)c(OC)c4)n3N)ccc21	none
Cc1ccc(-c2csc(NC(=O)c3ccccc3F)c2C(=O)O)cc1	ATG4B inh 55 | PLA2 ctr 58
COC(=O)N/N=C/c1ccc(-c2cccc(Cl)c2)o1	none
Cc1cccc(C(=O)NC(=S)NNC(=O)Cc2ccccc2)c1	none
COCCNC(=O)/C(C#N)=C/c1c(N2CCN(c3ccccc3)CC2)nc2c(C)cccn2c1=O	ATG4B inh 40 | ATG4B conf 65 | PLA2 ctr inactive
COc1cc(-c2nc(CCNC(=O)c3ccco3)cs2)cc(OC)c1OC	none
O=C(Nc1nc2ncccn2c1-c1ccccc1)c1ccc(F)cc1	none (no result: MPTP block, ATG4B inh, MC4R barr agon, MC4R antag cAMP)
COC(=O)c1cc(C(c2ccccc2O)C2CCCO2)n2cccc(C(C)(C)C)c12 (stereo not given)	none (no result: MPTP block, ATG4B inh, MC4R barr agon, MC4R antag cAMP)
Cc1ccccc1Oc1nc2c(C)cccn2c(=O)c1/C=C(\C#N)C(=O)Nc1c(C)n(C)n(-c2ccccc2)c1=O	ATG4B inh 53 | PLA2 ctr 66
